{"source": "ChEMBL document CHEMBL1147467", "about": "“Design and synthesis of oxadiazolidinediones as inhibitors of plasminogen activator inhibitor-1” (Bioorg Med Chem Lett, 2004)"}
{"target": "T1, Plasminogen activator inhibitor 1 (Homo sapiens, UniProt P05121)", "assay": "In vitro concentration required for inhibition of tissue type plasminogen activator by plasminogen activator inhibitor-1 at concentration 25 um", "outline": "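Recombinant human PAI-1 (140 nM) preincubated 1 h at room temperature with compound (1-100 µM final, ≤0.2% DMSO) in pH 6.6 buffer. Recombinant human tPA (70 nM; PAI-1:tPA 2:1) then added for 30 min, followed by the chromogenic tPA substrate Spectrozyme-tPA, with A405 read at 0 and 60 min.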", "units": {"IC50": "µM"}}
{"smiles": "C/C(=C\\Cn1oc(=O)[nH]c1=O)c1cccc(COc2cc(C(F)(F)F)cc(C(F)(F)F)c2)c1", "IC50": 5.29}
{"smiles": "C/C(=C\\Cn1oc(=O)[nH]c1=O)c1cccc(OCc2ccccn2)c1", "IC50": 24}
{"smiles": "C/C(=C\\Cn1oc(=O)[nH]c1=O)c1cccc(OCc2cc(C(F)(F)F)cc(C(F)(F)F)c2)c1", "IC50": 9.4}
{"smiles": "C/C(=C\\Cn1oc(=O)[nH]c1=O)c1cccc(OCc2ccccc2-c2ccccc2)c1", "IC50": 2.3}
{"smiles": "COc1cc(/C=C/Cn2oc(=O)[nH]c2=O)ccc1OCc1ccc(Cl)c(Cl)c1", "IC50": 3.22}
{"smiles": "O=c1[nH]c(=O)n(C/C=C/c2cc(OCc3ccc(Cl)cc3)cc(OCc3ccc(Cl)cc3)c2)o1", "IC50": 2.1}
{"smiles": "C/C(=C/Cn1oc(=O)[nH]c1=O)c1cccc(COc2cc(C(F)(F)F)cc(C(F)(F)F)c2)c1", "IC50": 7.2}
{"smiles": "O=c1[nH]c(=O)n(C/C=C/c2cc(OCc3ccc(C(F)(F)F)cc3)cc(OCc3ccc(C(F)(F)F)cc3)c2)o1", "IC50": 2.5}
{"smiles": "O=c1[nH]c(=O)n(C/C=C/c2cc(OCc3ccc(Cl)c(Cl)c3)ccc2Cl)o1", "IC50": 3.8}
{"target": "T1, Plasminogen activator inhibitor 1", "assay": "Inhibitory activity against plasminogen activator inhibitor-1", "units": {"IC50": "µM"}}
{"smiles": "CC/C(=C\\Cn1oc(=O)[nH]c1=O)c1ccc(OCc2cc(C(F)(F)F)cc(C(F)(F)F)c2)cc1", "IC50": 9}
{"smiles": "O=c1[nH]c(=O)n(C(CCc2ccc(OCc3cccc(Cl)c3)cc2)c2ccccc2)o1", "note": "(centres undefined)", "IC50": 0.68}
{"smiles": "CCCCC(CCn1oc(=O)[nH]c1=O)c1cccc(Oc2cccc(C)c2)c1", "note": "(centres undefined)", "IC50": 2.2}
{"smiles": "O=c1[nH]c(=O)n(C/C=C/c2ccc(OCc3cc(C(F)(F)F)cc(C(F)(F)F)c3)cc2)o1", "IC50": 14.9}
{"smiles": "CC(/C=C/c1ccc(OCc2cccc(C(F)(F)F)c2)cc1)n1oc(=O)[nH]c1=O", "note": "(centres undefined)", "IC50": 5.8}
{"smiles": "CC(/C=C/c1ccc(OCc2ccc(Cl)c(Cl)c2)cc1)n1oc(=O)[nH]c1=O", "note": "(centres undefined)", "IC50": 6.1}
{"smiles": "CCCC/C(=C\\Cn1oc(=O)[nH]c1=O)c1cccc(Oc2cc(Cl)cc(Cl)c2)c1", "IC50": 1.9}
{"smiles": "O=c1[nH]c(=O)n(C(CCc2ccc(OCc3cc(C(F)(F)F)cc(C(F)(F)F)c3)cc2)c2ccccc2)o1", "note": "(centres undefined)", "IC50": 0.39}
{"target": "T1, Plasminogen activator inhibitor 1", "assay": "In vitro inhibition of plasminogen activator inhibitor-1 at concentration 25 um", "units": {"inhibition": "%"}}
{"smiles": "C/C(=C\\Cn1oc(=O)[nH]c1=O)c1cccc(OCc2ccccc2)c1", "inhibition": 24}
{"smiles": "C/C(=C\\Cn1oc(=O)[nH]c1=O)c1cccc(OCc2cccc(C)c2)c1", "inhibition": 37}
